Marks after values point to notes of the source that are not given here.
Key:
dopamine D4.2 receptor = biological target: T1, dopamine D4.2 receptor (Homo sapiens, UniProt P21917, DEL265-296); test: Dopamine D4.2 receptor radioligand binding; settings: 10 μM, human recombinant CHO-K1 cells
T1 sequence (P21917 with tags, fused parts or gaps DEL265-296): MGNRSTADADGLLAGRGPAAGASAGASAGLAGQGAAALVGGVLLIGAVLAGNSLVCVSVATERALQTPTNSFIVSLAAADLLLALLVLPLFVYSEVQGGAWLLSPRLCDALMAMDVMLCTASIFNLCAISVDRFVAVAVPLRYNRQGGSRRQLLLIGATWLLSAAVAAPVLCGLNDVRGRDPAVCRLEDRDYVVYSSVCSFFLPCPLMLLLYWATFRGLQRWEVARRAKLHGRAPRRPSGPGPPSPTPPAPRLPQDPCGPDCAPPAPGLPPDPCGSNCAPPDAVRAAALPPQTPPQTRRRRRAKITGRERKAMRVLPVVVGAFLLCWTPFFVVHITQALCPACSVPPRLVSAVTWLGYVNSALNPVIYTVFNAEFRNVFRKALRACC
Outline: (§1)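 Human recombinant receptors expressed in CHO cells (D1, D2L) or CHO-K1 cells (D4.2) were used in radioligand binding assays with [3H]SCH-23390 (D1), [3H]spiperone (D2L) or [3H]dopamine (D4.2). The test compound or its metabolite was tested at a single concentration of 10 μM. Results are expressed as percent inhibition of specific binding.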

[1] = test system: estradiol-induced prolactin release; test: Ovariectomized rat estradiol-induced prolactin release; format: in vivo; settings: ovariectomized female rats, 180 mg/kg/day
Outline: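 Female Han Wistar rats (350–375 g) were ovariectomized and given jugular and femoral vein catheters, then recovered 7–14 days. Test compound (180 mg/kg/day) or vehicle (1% sodium CMC in 0.1% polysorbate 80) was given orally for 4 days (n = 10/group). On Day 4, estradiol (2 μg/rat) was given IV 1 h post-dose. Remote femoral blood was sampled to 5 h. Plasma prolactin was measured by ELISA. Baseline-subtracted AUC was log-transformed and compared by t-test.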

[2] = Rat free systemic exposure in carcinogenicity study; format: in vivo
Outline: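 Satellite carcinogenicity rats (10 per sex per dose) dosed orally at 20, 60 or 180/120 mg/kg/day. Heparinised blood taken on Days 1 and 3 and in Weeks 26 and 52, at 2–24 h post-dose (3 rats per sex per time point). Analysed by protein precipitation and LC-MS/MS.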

Protein binding, human = format: in vitro ADME
Wistar rats = test: Tumor findings in rat 2-year carcinogenicity bioassay; format: in vivo; settings: female rats, 2 years
Outline: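 Wistar Han rats, 50 per sex per group (100 control females), started at seven weeks old and gavaged daily for 2 years at 0, 20, 60 or 180 mg/kg/day (females) in 1% carboxymethylcellulose/0.1% polysorbate 80. Full tissue list was paraffin-embedded, H&E-stained, examined microscopically and peer reviewed. Histology analysed by two-tailed Fisher's exact test; tumours by multiple testing at 5% significance.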

Protein binding, rat = format: in vitro ADME
[3] = test system: Alderly Park (Wistar derived) rats; test: Rat micronucleus in vivo assay; settings: 2000 mg/kg
Outline: (§2)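 Genotoxicity screens. Ames: Salmonella strains exposed to 3–3000 μg/plate with and without metabolic activation; read-out was reverse-mutation frequency. Mouse lymphoma: L5178Y/TK+ cells treated for 4 h with S9 (15.7–41.8 μg/mL), for 4 h without S9 (5.23–15.7 μg/mL), and for 24 h without S9; read-out was clone number. Micronucleus: male and female Alderly Park rats given 2000 mg/kg; micronuclei scored 24 or 48 h post-dose.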

[4] = biological target: human dopamine transporter (Homo sapiens, UniProt Q01959); test: Dopamine transporter radioligand binding
human dopamine transporter, sequence (Q01959 whole entry): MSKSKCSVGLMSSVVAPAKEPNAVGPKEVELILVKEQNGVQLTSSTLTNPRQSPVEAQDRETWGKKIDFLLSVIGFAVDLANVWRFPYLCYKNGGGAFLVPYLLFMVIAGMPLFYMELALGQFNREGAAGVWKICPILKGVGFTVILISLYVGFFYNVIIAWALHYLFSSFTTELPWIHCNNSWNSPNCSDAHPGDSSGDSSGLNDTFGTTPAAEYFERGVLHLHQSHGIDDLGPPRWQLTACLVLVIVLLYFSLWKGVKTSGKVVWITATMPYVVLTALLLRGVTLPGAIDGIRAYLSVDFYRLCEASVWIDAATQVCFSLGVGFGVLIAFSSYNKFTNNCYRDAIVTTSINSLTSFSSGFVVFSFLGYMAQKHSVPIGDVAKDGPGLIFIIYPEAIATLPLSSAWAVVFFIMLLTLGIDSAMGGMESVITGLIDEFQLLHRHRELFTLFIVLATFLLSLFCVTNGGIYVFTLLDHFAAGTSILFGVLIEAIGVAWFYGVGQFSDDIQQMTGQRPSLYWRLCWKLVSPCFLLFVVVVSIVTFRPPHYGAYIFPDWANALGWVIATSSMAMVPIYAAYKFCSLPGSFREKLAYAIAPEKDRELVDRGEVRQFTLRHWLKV
Outline: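 Radioligand displacement of RTI-55 from human dopamine transporter expressed in recombinant CHO-K1 cells. Screened first at 10 μM as percent inhibition of specific binding. Then tested at 10 ascending concentrations in half-log steps. IC50 and Hill coefficient from non-linear least-squares regression; Ki by Cheng–Prusoff; four repeats. IC50 then compared with free systemic Cmax.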

[5] = test system: L5178Y/TK + 1 mouse lymphoma cells; test: Mouse lymphoma in vitro assay; format: cell-based
Outline: as §2

dopamine D2L receptor = dopamine D2L receptor (Homo sapiens, UniProt P14416); test: Dopamine D2L receptor radioligand binding; settings: 10 μM, human recombinant CHO cells
dopamine D2L receptor, sequence (P14416 whole entry): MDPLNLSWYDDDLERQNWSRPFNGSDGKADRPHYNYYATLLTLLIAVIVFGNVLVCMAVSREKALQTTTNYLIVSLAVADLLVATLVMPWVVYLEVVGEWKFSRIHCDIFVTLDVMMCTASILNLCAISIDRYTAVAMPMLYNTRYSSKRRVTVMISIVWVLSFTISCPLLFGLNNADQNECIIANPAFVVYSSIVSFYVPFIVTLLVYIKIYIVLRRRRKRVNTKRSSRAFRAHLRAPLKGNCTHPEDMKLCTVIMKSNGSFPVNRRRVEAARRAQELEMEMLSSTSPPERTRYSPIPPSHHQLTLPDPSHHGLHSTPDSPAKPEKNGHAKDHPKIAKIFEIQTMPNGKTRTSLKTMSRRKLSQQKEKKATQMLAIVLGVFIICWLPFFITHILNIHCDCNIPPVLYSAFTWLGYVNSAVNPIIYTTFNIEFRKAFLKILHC
Outline: as §1

[6] = Exposure in rat micronucleus in vivo assay; settings: Alderly Park (Wistar derived), 2000 mg/kg
[7] = test system: TA1535 TA100 TA102 TA98 TA1537; test: Ames in vitro assay; format: cell-based, Salmonella
Outline: as §2

CCCSc1nc(N[C@@H]2C[C@H]2c2ccc(F)c(F)c2)c2nnn([C@@H]3C[C@H](OCCO)[C@@H](O)[C@H]3O)c2n1 [Ticagrelor]
Inhibition of radioligand binding at the D4.2 receptor (dopamine D4.2 receptor): neither Ticagrelor nor metabolite caused inhibition | Effect on estradiol-induced prolactin release [1]: all but completely blocked the estradiol-induced prolactin release | Rat free systemic exposure maximal concentration (Cmax) ([2]; high dose group, based on 99.0% protein binding): 502 nM | Rat free systemic exposure Cmax ([2]; low dose group): 43 nM | Rat free systemic exposure Cmax ([2]; mid dose group): 157 nM | fraction unbound (Protein binding, human): 0.008 | Mammary fibroadenoma incidence (Wistar rats; 20 mg/kg/day): 22 percentage | Pituitary hyperplasia and adenoma incidence (Wistar rats; 20 mg/kg/day): 64 percentage | Uterine adenocarcinoma incidence (Wistar rats; 20 mg/kg/day): 10 percentage | Uterine adenosquamous carcinoma incidence (Wistar rats; 20 mg/kg/day): 0 percentage | Uterine squamous cell carcinoma incidence (Wistar rats; 20 mg/kg/day): 0 percentage | Mammary fibroadenoma incidence (Wistar rats; 60 mg/kg/day): 16 percentage | Pituitary anterior lobe adenoma in decedent rats (Wistar rats; 60 mg/kg/day): 53 percentage | Pituitary hyperplasia and adenoma incidence (Wistar rats; 60 mg/kg/day): 73 percentage | Uterine adenocarcinoma incidence (Wistar rats; 60 mg/kg/day): 12 percentage | Uterine adenosquamous carcinoma incidence (Wistar rats; 60 mg/kg/day): 2 percentage | Uterine squamous cell carcinoma incidence (Wistar rats; 60 mg/kg/day): 0 percentage | Mammary fibroadenoma incidence (Wistar rats; 180 mg/kg/day): 2 ^* percentage | Pituitary anterior lobe adenoma in decedent rats (Wistar rats; 180 mg/kg/day): 35 ^* percentage | Pituitary hyperplasia and adenoma incidence (Wistar rats; 180 mg/kg/day): 50 ^* percentage | Uterine adenocarcinoma incidence (Wistar rats; 180 mg/kg/day): 42 ^*** percentage | Uterine adenosquamous carcinoma incidence (Wistar rats; 180 mg/kg/day): 4 percentage | Uterine squamous cell carcinoma incidence (Wistar rats; 180 mg/kg/day): 2 percentage | fraction unbound (Protein binding, rat): 0.01 | Rat micronucleus in vivo: Conclusion [3]: Negative | Rat micronucleus in vivo: Results ([3]; M&F, 24 or 48 h post-dose): No increased frequency of micronuclei at 24 or 48 h post-dose | Inhibition of the dopamine transporter at free systemic Cmax levels ([4]; at human free systemic Cmax): minimal inhibition | Inhibition of the dopamine transporter at free systemic Cmax levels ([4]; at rat free systemic Cmax): > 50% | Mouse lymphoma in vitro: Conclusion [5]: Negative | Mouse lymphoma in vitro: Results ([5]; 15.7–41.8 μg/mL (4 h + S9), 5.23–15.7 μg/mL (4 h − S9), 15.7–36.6 (24 h − S9)): No increased number of clones associated with treatment | Inhibition of radioligand binding at the D2L receptor (dopamine D2L receptor): neither Ticagrelor nor metabolite caused inhibition | AUC ([6]; female): 1140 to 1360 µg·h/mL | Cmax ([6]; female): 45000 to 53000 ng/mL | AUC ([6]; male): 794 to 1240 µg·h/mL | Ames in vitro assay: Conclusion [7]: Negative | Ames in vitro assay: Results ([7]; 3–3000 μg/plate, with or without metabolic activation): No increased frequency of reverse mutations with or without metabolic activation

Source: publication PMC5598522 (Toxicology Reports, 2014)
